Source: BindingDB's records for doi:10.1021/jm100062h (Ferrara University, 2010)

These compounds were tested against T1, Transient receptor potential cation channel subfamily A member 1 (Homo sapiens, UniProt O75762) (assay: Activation of TRPA1 channel).
Outline: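 Cell lines transfected with TRPA1 and loaded with a calcium-sensitive dye, read on FLIPR. Calcium influx is counted as the change in fluorescence above background. Each material was tested by preincubation or by direct addition. Calcium counts are expressed as a percentage of the control calcium count.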

T1 sequence (O75762 whole entry): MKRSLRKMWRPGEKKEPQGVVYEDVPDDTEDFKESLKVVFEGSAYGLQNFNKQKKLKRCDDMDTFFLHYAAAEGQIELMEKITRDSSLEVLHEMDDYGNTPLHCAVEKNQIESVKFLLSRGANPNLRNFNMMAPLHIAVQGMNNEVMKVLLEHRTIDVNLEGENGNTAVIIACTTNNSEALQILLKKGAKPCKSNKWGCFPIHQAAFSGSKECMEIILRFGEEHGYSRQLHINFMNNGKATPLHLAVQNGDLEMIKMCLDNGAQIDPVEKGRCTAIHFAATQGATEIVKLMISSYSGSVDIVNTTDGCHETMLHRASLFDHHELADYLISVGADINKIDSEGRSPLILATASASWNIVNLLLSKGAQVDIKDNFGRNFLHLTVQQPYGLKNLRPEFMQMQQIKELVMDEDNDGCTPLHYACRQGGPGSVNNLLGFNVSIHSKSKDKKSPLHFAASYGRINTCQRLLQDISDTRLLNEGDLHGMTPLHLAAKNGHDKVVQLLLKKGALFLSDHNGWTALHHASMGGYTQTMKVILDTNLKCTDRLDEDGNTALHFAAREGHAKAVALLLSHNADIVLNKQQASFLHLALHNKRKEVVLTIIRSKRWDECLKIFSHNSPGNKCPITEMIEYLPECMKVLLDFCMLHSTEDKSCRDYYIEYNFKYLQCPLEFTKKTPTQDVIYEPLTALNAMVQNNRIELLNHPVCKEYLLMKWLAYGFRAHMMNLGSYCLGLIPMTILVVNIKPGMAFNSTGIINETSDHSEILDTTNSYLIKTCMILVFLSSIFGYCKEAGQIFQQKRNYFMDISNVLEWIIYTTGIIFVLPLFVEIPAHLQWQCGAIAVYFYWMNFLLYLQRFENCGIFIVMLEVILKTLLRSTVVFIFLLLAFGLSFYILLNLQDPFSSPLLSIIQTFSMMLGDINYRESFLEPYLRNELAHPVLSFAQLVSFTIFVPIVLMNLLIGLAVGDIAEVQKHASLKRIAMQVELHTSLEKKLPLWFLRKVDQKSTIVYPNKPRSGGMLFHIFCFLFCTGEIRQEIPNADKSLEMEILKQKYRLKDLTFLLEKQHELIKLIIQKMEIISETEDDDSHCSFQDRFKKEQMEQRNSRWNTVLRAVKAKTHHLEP

SMILES	EC50
CC(C)[C@@H]1CC[C@@H](C)C[C@H]1O	28.4 µM

What follows are compounds tested against T1, Transient receptor potential cation channel subfamily A member 1 (assay: Antagonist activity at human TRPA1 channel expressed in CHO cells assessed as inhibition of cinnamaldehyde-induced intracellular calcium influx).

SMILES	IC50
CCC(N=O)C(C)=Cc1cnc2ccccc2c1 (stereo unspecified) [2-methyl-1-(quinolin-3-yl)pent-1-en-3-one oxime]	> 100 µM
CCC(N=O)C(C)=Cc1cnccc1C (stereo unspecified) [2-methyl-1-(4-methylpyridin-3-yl)pent-1-en-3-one oxime]	> 100 µM
CCC(N=O)C(C)=Cc1ccc(C(F)(F)F)nc1 (stereo unspecified) [2-methyl-1-(6-(trifluoromethyl)pyridin-3-yl)pent-1-en-3-one oxime]	> 100 µM
CCC(N=O)C(C)=Cc1cncc2ccccc12 (stereo unspecified) [1-(isoquinolin-4-yl)-2-methylpent-1-en-3-one oxime]	> 100 µM
CCC(N=O)C(C)=Cc1ccc(C)nc1 (stereo unspecified) [2-methyl-1-(6-methylpyridin-3-yl)pent-1-en-3-one oxime]	> 100 µM
